One assay deals with HeLa. As to the kind of experiment: Tested in vitro for their inhibitory activity against Hela(cervical) cell line. The class given is functional, cell-based. Particulars: Homo sapiens. In short, it runs like this: (§1)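 Cells were seeded at 30 000 per well in DMEM with 10% FBS, and drugs were added 16 h later. Growth continued for 3 days in DMEM/10% FBS with or without a range of drug concentrations. Cells were then counted on a hemocytometer to give growth-inhibition IC50.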

For another assay, the system named is PC-3. The experiment in a line: Tested in vitro for their inhibitory activity against PC-3(prostate) cell line. The class given is functional, cell-based. Particulars: Homo sapiens. In short, it runs like this:
as §1

Another assay has as its system MCF7. As to the kind of experiment: Tested in vitro for their inhibitory activity against MCF-7(breast) cell line. Particulars: Homo sapiens. The class given is functional, cell-based. In short, it runs like this: as §1
The target in assay [1] is Serine/threonine-protein kinase AKT (Homo sapiens, UniProt P31751+Q9Y243+P31749). As to the kind of experiment: Inhibition of Akt (proto-oncogenic serine/threonine PKB) kinase. The format is protein assay.
Assay [2] is described as follows: Inhibition of murine p100/p85 PI3-K (phosphatidylinositol 3-kinase). Further details: species or system Mus musculus.
Another assay relates to HT-29. The experiment in a line: Tested in vitro for their inhibitory activity against HT-29 (colon) cell line. The class given is functional, cell-based. The conditions noted are these: Homo sapiens. In short, it runs like this:
as §1

Six compounds from ChEMBL document CHEMBL1133107, “3-(Hydroxymethyl)-bearing phosphatidylinositol ether lipid analogues and carbonate surrogates block PI3-K, Akt, and cancer cell growth” (J Med Chem, 2000) can be followed below.

The IC50 is the concentration needed to halve the response being measured. Low values mean higher potency, high ones lower potency.

Take `CCCCCCCCCCCCCCCCCCOC[C@H](COC(=O)O[C@@H]1[C@H](O)[C@H](CO)[C@@H](O)[C@H](O)[C@@H]1O)OC`: the IC50 in the assay with HeLa was 2.5 µM; with PC-3 it was 2 µM; in the assay on MCF7 it was 1.2 µM; in assay [1] it was 5 µM; in assay [2], 83 µM; with HT-29, 10 µM.

Regarding `CCCCCCCCCCCCCCCCCCOC[C@H](COP(=O)(O)O[C@@H]1[C@H](O)[C@H](CO)[C@@H](O)[C@H](O)[C@@H]1O)OC`, the IC50 worked out at 1 µM in the assay on HeLa; 4 µM with PC-3; 5 µM in the assay on MCF7; 7.8 µM in assay [1]; 31 µM in assay [2]; 4.5 µM with HT-29.

With `CCCCCCCCCCCCCCCCCCOC[C@H](COC(=O)O[C@H]1[C@@H](O)[C@@H](O)[C@H](O)C[C@H]1O)OC`, the IC50 in the assay on HeLa came to 30 µM; in the assay with PC-3, 7 µM; with MCF7, 12 µM; in assay [1] it was 12.5 µM; in assay [2], 15.5 µM; with HT-29 it was 2.5 µM.

Turning to `CCCCCCCCCCCCCCCCCCOC[C@H](COP(=O)(O)O[C@@H]1[C@H](O)[C@@H](CO)[C@@H](O)[C@H](O)[C@@H]1O)OC`, the IC50 turned out to be 7.5 µM with HeLa; 2 µM in the assay on PC-3; 2 µM in the assay with MCF7; 9.1 µM in assay [1]; 18.5 µM in assay [2]; 7.5 µM with HT-29.

As to `CCCCCCCCCCCCCCCCCCOC[C@H](COP(=O)(O)O[C@H]1[C@@H](O)[C@@H](O)[C@H](O)C[C@H]1O)OC`, the IC50 with HeLa is 7 µM; in the assay with MCF7, 7.2 µM; in assay [2], 14.8 µM.

In the case of `CCCCCCCCCCCCCCCCCCOC[C@H](COC(=O)O[C@@H]1[C@H](O)[C@@H](CO)[C@@H](O)[C@H](O)[C@@H]1O)OC`, the IC50 in the assay on HeLa is > 20 µM; with PC-3, 10 µM; in the assay on MCF7, 12.5 µM; in assay [1], 32 µM; in assay [2], 21.3 µM; in the assay with HT-29, 12 µM.
